Data from ChEMBL document CHEMBL4000163, “Pyrazole derived ultra-short antimicrobial peptidomimetics with potent anti-biofilm activity” (Eur J Med Chem, 2017).
In brackets after ≈: the same amount, converted by molar mass. Activity calls are given as the source filed them. The calls are words filed in the database; no cut-off is given here.

Assays:
[1] = system: Pseudomonas aeruginosa; assay: Antimicrobial activity against Pseudomonas aeruginosa KCTC 1637 incubated for 18 to 20 hrs by broth microdilution assay; format: functional; settings: read-out: MIC100
How it was run: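 Broth microdilution in 1% peptone. Inoculum was 2 × 10⁶ CFU/mL mixed 1:1 with serial 2-fold peptide dilutions and incubated 18–20 h at 37 °C. Growth was read as absorbance at 600 nm; MIC is the lowest peptide concentration giving 100% growth inhibition.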

[2] = system: NIH3T3; assay: Cytotoxicity against mouse NIH/3T3 cells up to 64 ug/mL after 2 days by MTT assay; format: cell-based; settings: nih3t3, 48 h
How it was run: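 Cells in DMEM with 10% FBS seeded at 2×10^4 cells/well and incubated 24 h at 37 °C, 5% CO₂. Serial 2-fold peptide dilutions were added for 2 days, then MTT for 4 h. Formazan was dissolved in 20% SDS/0.01 M HCl and read at 570 nm. Survival is expressed as a percentage of untreated cells.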

[3] = system: Staphylococcus aureus; assay: Antibacterial activity against methicillin resistant Staphylococcus aureus CCARM 3089 after 18 to 20 hrs by broth microdilution assay; format: functional; settings: read-out: MIC100
How it was run: (§1)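 Broth microdilution in 1% peptone: bacteria at 2 × 10⁶ CFU/mL mixed 1:1 with serial 2-fold peptide dilutions, 18-20 h at 37 °C; growth read as absorbance at 600 nm. MIC taken as lowest concentration giving 100% growth inhibition.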

[4] = system: Staphylococcus aureus; assay: Antibacterial activity against methicillin resistant Staphylococcus aureus CCARM 3090 after 18 to 20 hrs by broth microdilution assay; format: functional; settings: read-out: MIC100; how it was run: as §1
[5] = system: Pseudomonas aeruginosa; assay: Antibacterial activity against multidrug-resistant Pseudomonas aeruginosa CCARM 2095 after 18 to 20 hrs by broth microdilution assay; format: functional; settings: read-out: MIC100; how it was run: as §1
[6] = system: Escherichia coli; assay: Antimicrobial activity against Escherichia coli KCTC 1682 in presence of NaCl; format: functional
How it was run: (§2)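 MIC in LB medium with added 150 mM NaCl, 1 mM MgCl₂ or 2.5 mM CaCl₂. Inoculum of 2 × 10⁶ CFU/mL with peptide. Otherwise as the broth microdilution MIC assay; MIC is the lowest concentration giving 100% growth inhibition.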

[7] = system: Staphylococcus aureus; assay: Antimicrobial activity against Staphylococcus aureus KCTC 1621 in presence of NaCl; format: functional
How it was run: (§3)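 MIC by microdilution with 2 × 10⁶ CFU/ml S. aureus KCTC 1621 in LB medium supplemented with physiological salt: 150 mM NaCl, 1 mM MgCl₂ or 2.5 mM CaCl₂; growth inhibition endpoint as in the standard MIC assay.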

[8] = system: Escherichia coli; assay: Antimicrobial activity against Escherichia coli KCTC 1682 in presence of CaCl2; format: functional; how it was run: as §2
[9] = system: Staphylococcus aureus; assay: Antimicrobial activity against Staphylococcus aureus KCTC 1621 in presence of CaCl2; format: functional; how it was run: as §3
[10] = system: Pseudomonas aeruginosa; assay: Antibiofilm activity against multidrug-resistant Pseudomonas aeruginosa CCARM 2095 after 24 hrs by crystal violet staining based method; format: functional; settings: CCARM 2095, 24 h
How it was run: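 MDRPA 2095 (1×10^6 cfu/mL) in MHB with 0.2% glucose, 24 h at 37 °C with or without peptide (2-fold dilutions, 1-64 µg/mL), six wells each. Wells washed with PBS, methanol-fixed, stained with 0.1% crystal violet 5 min, stain resolubilized in 95% ethanol, absorbance at 600 nm.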

[11] = system: Escherichia coli; assay: Induction of outer membrane permeabilization in Escherichia coli KCTC 1682 assessed as NPN uptake by spectrofluorophotometric analysis; format: functional
How it was run: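 E. coli KCTC 1682 at OD600 0.05 in 5 mM HEPES pH 7.2 with 5 mM KCN; NPN 10 µM final, background fluorescence recorded (ex 350, em 420 nm). Peptide aliquots at various concentrations added and fluorescence followed over time until no further rise.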

[12] = system: Escherichia coli; assay: Induction of inner membrane permeabilisation in Escherichia coli ML-35 assessed as ONPG hydrolysis up to 30 ug/ml by beta-galactosidase enzyme coupled spectrophotometric analysis; format: functional
How it was run: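 E. coli ML-35 (constitutive cytoplasmic β-galactosidase, lactose permease-deficient) washed and resuspended to OD600 0.5 in 10 mM sodium phosphate pH 7.4, 100 mM NaCl, with 1.5 mM ONPG. o-Nitrophenol release tracked spectrophotometrically over time after peptide addition at various concentrations.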

[13] = system: Staphylococcus aureus; assay: Induction of cytoplasmic membrane depolarization in Staphylococcus aureus KCTC 1621 assessed as loss of membrane potential after 1 hr by DiSC3(5) dye based fluorescence assay; format: functional
[14] = system: Escherichia coli; assay: Antimicrobial activity against Escherichia coli KCTC 1682 assessed as disruption of bacterial cell membrane at 2 times MIC after 1 hr by transmission electron microscopy; format: functional
How it was run: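 Bacteria at 2×10^7 CFU/mL in LB, washed three times in PBS. Peptide in PBS was added to a final 2 × MIC and incubated 1 h at 37 °C. Pelleted cells were resuspended in PBS, applied to glow-discharged carbon-film grids, negatively stained with 1% uranyl acetate for 1 min, and imaged by TEM at 120 kV.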

[15] = system: RAW264.7; assay: Antiinflammatory activity in mouse RAW264.7 cells assessed as inhibition of LPS-induced nitric oxide production after 24 hrs by Griess method; format: functional, cell-based
How it was run: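 RAW264.7 macrophages (5×10^5 cells/mL) stimulated with LPS (20 ng/mL), with or without peptide, for 24 h. Supernatants were mixed 1:1 with Griess reagent (1% sulfanilamide, 0.1% naphthylethylenediamine, 2% phosphoric acid) for 10 min at room temperature, read at 540 nm, and quantified against an NaNO₂ standard curve. Mean ± SEM of technical triplicates, ANOVA with Bonferroni post-test.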

[16] = system: RAW264.7; assay: Antiinflammatory activity in mouse RAW264.7 cells assessed as inhibition of LPS-induced TNF-alpha production at 32 ug/mL preincubated with cells followed by LPS addition measured after 6 hrs by ELISA; format: functional
How it was run: (§4)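 RAW264.7 cells seeded at 5 × 10⁴ cells/well, left overnight, then given peptide at 37 °C. Unbound peptide was washed off with PBS (five washes) before LPS (20 ng/mL) was added for 6 h at 37 °C. TNF-α in the samples was measured by mouse ELISA. Mean ± SEM of technical triplicates, one-way ANOVA with Bonferroni post-test.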

[17] = system: Staphylococcus aureus; assay: Potency index, ratio of melittin MIC100 to compound MIC100 for Staphylococcus aureus KCTC 1621; format: functional
[18] = system: Staphylococcus aureus; assay: Potency index, ratio of melittin MIC100 to compound MIC100 for methicillin resistant Staphylococcus aureus CCARM 3089; format: functional
[19] = system: Staphylococcus aureus; assay: Potency index, ratio of melittin MIC100 to compound MIC100 for methicillin resistant Staphylococcus aureus CCARM 3095; format: functional
[20] = system: Staphylococcus aureus; assay: Antimicrobial activity against Staphylococcus aureus KCTC 1621 using 4 hrs trypsin incubated compound measured after overnight incubation by radial diffusion assay; format: functional
How it was run: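 Radial diffusion: mid-log cells (2×10^6 CFU/ml in LB) in 0.7% agarose. Peptide stock (10 mg/mL) added to trypsin in PBS (0.2 µg/mL), 4 h at 37 °C, stopped by liquid-nitrogen freezing; 10 µL on paper discs on the plates, overnight at 37 °C. Clearance-zone diameters measured.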

[21] = system: RAW264.7; assay: Antiinflammatory activity in mouse RAW264.7 cells assessed as inhibition of LPS-induced TNF-alpha production preincubated with cells followed by LPS addition measured after 6 hrs by ELISA; format: functional, cell-based; how it was run: as §4
[22] = Therapeutic index, ratio of MHC for sheep RBC to geometric mean of MICs for four bacterial strains

Q: With `N=C(N)NCCC[C@H](NC(=O)c1nn(CCc2cccc3ccccc23)cc1NC(=O)[C@H](CCCNC(=N)N)NC(=O)c1nn(CCc2cccc3ccccc23)cc1N)C(N)=O` as the compound, how does the MIC [1] read?
A: 8 µg/mL (≈ 9.35 µM)

Q: And the Activity [2]?
A: Non-Toxic

Q: What about the MIC [3] of the same compound?
A: 8 µg/mL (≈ 9.35 µM)

Q: And the MIC [4]?
A: 8 µg/mL (≈ 9.35 µM)

Q: And the MIC [5]?
A: 8 µg/mL (≈ 9.35 µM)

Q: And the MIC [6]?
A: 32 µg/mL

Q: And the MIC [7]?
A: 4 µg/mL

Q: And the MIC [8]?
A: 32 µg/mL

Q: And the MIC [9]?
A: 8 µg/mL

Q: What about the IC90 [10] of the same compound?
A: 16 µg/mL (≈ 18.7 µM)

Q: What about the Activity [11] of the same compound?
A: Dose-dependent effect

Q: What about the Activity [12] of the same compound?
A: Active

Q: And the Activity [13]?
A: Active

Q: And the Activity [14]?
A: Active

Q: And the inhibition [15]?
A: Dose-dependent effect

Q: What about the inhibition at 32 µg/mL [16] of the same compound?
A: > 50%

Q: What about the Ratio [17] of the same compound?
A: 4

Q: What about the Ratio [18] of the same compound?
A: 2 - 4

Q: What about the Ratio [19] of the same compound?
A: 2 - 4

Q: What about the Activity [20] of the same compound?
A: Active

Q: What about the inhibition [21] of the same compound?
A: Dose-dependent effect

Q: And the TI [22]?
A: 53.9
